Data published in ChEMBL document CHEMBL3734675, “Synthesis, antimycobacterial and antibacterial activity of fluoroquinolone derivatives containing an 3-alkoxyimino-4-(cyclopropylanimo)methylpyrrolidine moiety” (2015).
Converted amounts (≈) assume the structure as drawn.

What follows are compounds tested on Mycobacterium tuberculosis (assay: Antimycobacterial activity against isoniazid/rifampicin-resistant Mycobacterium tuberculosis 6133 clinical isolate incubated for 7 days by microplate Alamar Blue assay). Settings: Mycobacterium tuberculosis, 6133, 168 h.
Type: functional
Method in brief: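 Fluorescence read-out. MIC is the lowest concentration that reduces fluorescence by at least 90% relative to the mean of replicate bacterium-only controls. Isoniazid and rifampicin were included as reference drugs.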
For `CO[C@H]1/C=C/O[C@@]2(C)Oc3c(C)c(O)c4c(O)c(c(/C=N/N5CCN(C)CC5)c(O)c4c3C2=O)NC(=O)/C(C)=C\C=C\[C@H](C)[C@H](O)[C@@H](C)[C@@H](O)[C@@H](C)[C@H](OC(C)=O)[C@@H]1C` [RIFAMPIN], the MIC90 was > 40 µg/mL.
With `NNC(=O)c1ccncc1` [ISONIAZID] the MIC90 was 4 µg/mL (≈ 29.2 µM).
Compound `CCO/N=C1/CN(c2nc3c(cc2F)c(=O)c(C(=O)O)cn3C2CC2)CC1(C)CNC1CC1` (stereo not drawn) has an MIC90 of 0.11 µg/mL (≈ 0.24 µM).
